# Where two headings read alike, the source gives them in different places.
# Tests used:
# [1] = Ligand protonation constants by pH-potentiometric titration; assay type: physicochemical; conditions: for log Ka1 / log Ka2 / log Ka3 / log Ka4: 25 °C, I = 0.1 M KCl; for existence of fully deprotonated ligand in solution: speciation
# Method in brief: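 Protonation constants came from pH-potentiometric titration at 25 °C in 0.1 M KCl. The fraction of each protonated or deprotonated ligand species in solution was calculated from the fitted constants using species distribution diagrams. Overall ligand basicity was taken as the sum of the log Ka values.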
# [2] = Stability constants of Ca^2+ complexes by pH-potentiometry; assay type: binding; conditions: I = 0.1 M KCl; for log KCaL / log KCaHL / pCa: 25 °C; for log KʹCa (conditional stability constant): pH 7.4, 25 °C; for log KCaHL: protonation constant of the Ca^2+ complex; for pCa: −log [M^2+]free, [M^2+] = 10^−6 M, [L] = 10^−5 M, pH 7.4
# [3] = Stability constants of Sr^2+ complexes by pH-potentiometry; assay type: binding; conditions: I = 0.1 M KCl; for log KʹSr (conditional stability constant): pH 7.4, 25 °C; for pSr: −log [M^2+]free, [M^2+] = 10^−6 M, [L] = 10^−5 M, pH 7.4
# [4] = Stability constants of Ba^2+ complexes by pH-potentiometry; assay type: binding; conditions: for log KBaL / major species present in solution of Ba^2+ and ligand / log KBaH2L / log KBaHL / pBa: 25 °C; for log KBaL / log KʹBa (conditional stability constant) / major species present in solution of Ba^2+ and ligand / log KBaH2L / log KBaHL / pBa: I = 0.1 M KCl; for log KʹBa (conditional stability constant): pH 7.4, 25 °C; for major species present in solution of Ba^2+ and ligand / pBa / selectivity for Ba^2+ over Ca^2+ (ratio of pM values) / selectivity for Ba^2+ over Sr^2+ (ratio of pM values): pH 7.4; for major species present in solution of Ba^2+ and ligand: [Ba^2+]tot = [L]tot = 1.0 mM; for log KBaH2L / log KBaHL: protonation constant of the Ba^2+ complex; for pBa: −log [M^2+]free, [M^2+] = 10^−6 M, [L] = 10^−5 M
# [5] = Dissolution of BaSO4 suspension by ligand, GFAAS
# Method in brief: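 BaSO4 was formed in pH 8 NaHCO3 from Ba(NO3)2 (4.53 mM) and excess Na2SO4 (13.48 mM), then ligand (5 mM) was added at RT. Dissolved barium was measured by GFAAS after 10, 20 and 30 min. A second series used pH 11 […] buffer and was sampled at 5 and 30 min. Results are reported as percent of BaSO4 dissolved.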
# [6] = Dissolution of crude barite ore in columns, ligand efficiency by GFAAS; conditions: barite 3 g, soak 1 h
# [7] = I = 0.1 M KCl, cited from earlier work
# [8] = cited from earlier work; for log KCaHL: protonation constant of the Ca^2+ complex
# [9] = cited from earlier work; for log KSrHL: protonation constant of the Sr^2+ complex
# [10] = cited from earlier work
# [11] = Kinetic inertness: La^3+ transmetalation challenge of Ba–L complexes, UV-vis; assay type: physicochemical; conditions: 1000 equiv of La^3+, RT, pH 7.3
# [12] = Stability of Ba^2+ complexes in the presence of hydroxyapatite, GFAAS; assay type: physicochemical; conditions: HAP suspension, pH 7.6 buffer, after 20 h; 1.1 equiv L, 1.0 equiv Ba^2+
# [13] = protonation constant of the Sr^2+ complex, 25 °C
# [14] = pH 8 NaHCO3, RT, ligand 5 mM, 30 min
# [15] = I = 0.1 M KNO3, bracketed value
Structure (SMILES),overall basicity (sum of log Ka values) [1],log Ka1 [1],log Ka2 [1],log Ka3 [1],log Ka4 [1],log KCaL [2],log KʹCa (conditional stability constant) [2],pCa [2],log KSrL ([3]; 25 °C),log KʹSr (conditional stability constant) [3],"log KSrHL [3, 13]",pSr ([3]; 25 °C),log KBaL [4],log KʹBa (conditional stability constant) [4],major species present in solution of Ba^2+ and ligand [4],log KBaH2L [4],log KBaHL [4],pBa [4],"BaSO4 dissolved [5, 14]",selectivity for Ba^2+ over Ca^2+ (ratio of pM values) [4] [fold],also measured
O=C(O)c1cccc(CN2CCOCCOCCN(Cc3ccc4cccc(O)c4n3)CCOCCOCC2)n1 [macropaquin],27.69,10.33,7.15,6.97,3.24(4),5.90(4),3.94,6.04,9.19(5),7.54,8.92(2),8.50,10.87(2),10.05,MHL species,3.28(2),9.76(2),11.01,95%,–,log Ka1 ([1]; listed as macropaquin^2−): 10.33(4); log Ka2 ([1]; listed as macropaquin^2−): 7.15(3); log Ka3 ([1]; listed as macropaquin^2−): 6.97(2); fraction of ligand as monoprotonated species HL^– ([1]; pH 7.4): 56%; existence of fully deprotonated ligand in solution [1]: do not exist in solution below pH 8; log KCaHL [2]: 8.59(2)
"O=C(O)CN(CCN(CC(=O)O)CC(=O)O)CCN(CC(=O)O)CC(=O)O [DTPA, reference compound]",–,–,–,–,–,–,7.63,8.59,–,5.53,–,6.61,–,4.63,–,–,–,6.15,40%,< 1,"selectivity for Ba^2+ over Sr^2+ (ratio of pM values) [4]: < 1 fold; BaSO4 dissolved ([5]; pH 11 NaCO3 buffer, 5 min): nearly all; ligand efficiency (percent of ligand saturated with Ba^2+) ([6]; pH 8, ~48 mM ligand): 2%; ligand efficiency (percent of ligand saturated with Ba^2+) ([6]; pH 11, ~48 mM ligand): 17%; log Ka1 [7]: 10.34; log Ka2 [7]: 8.59; log Ka3 [7]: 4.25; log Ka4 [7]: 2.71; log Ka5 [7]: 2.18; log KCaL ([8]; I = 0.1 M KCl): 11.77; log KCaHL [8]: 6.10; log KSrL [9]: 9.68; log KSrHL [9]: 5.4; log KBaL [10]: 8.78; log KBaHL ([10]; protonation constant of the Ba^2+ complex): 5.34"
O=S(=O)(O)c1ccc(O)c2nc(CN3CCOCCOCCN(Cc4ccc5c(S(=O)(=O)O)ccc(O)c5n4)CCOCCOCC3)ccc12 [macroquin–SO3],32.14,9.34,9.43,6.75,6.62,6.04(8),3.19,6.01,8.62(2),5.64,8.34(4),6.70,10.44(6),8.76,MH2L species,7.80(2),9.24(7),9.72,–,–,"log Ka1 ([1]; listed as macroquin–SO3^4−): 9.34(4); log Ka2 ([1]; listed as macroquin–SO3^4−): 9.43(1); log Ka3 ([1]; listed as macroquin–SO3^4−): 6.75(4); log Ka4 ([1]; listed as macroquin–SO3^4−): 6.62(4); fraction of ligand as H2L^2– ([1]; pH 7.4): 78%; existence of fully deprotonated ligand in solution [1]: do not exist in solution below pH 8; log KCaHL [2]: 8.60(4); log KSrH2L [3, 13]: 6.920(3)"
O=C([O-])c1cccc(CN2CCOCCOCCN(Cc3cccc(C(=O)[O-])n3)CCOCCOCC2)n1.[Ba+2] [Ba–macropa],–,–,–,–,–,–,–,–,–,–,–,–,–,–,–,–,–,–,–,–,half-life (t½) of substitution of Ba^2+ with La^3+ [11]: 5.45 ± 0.20 min; Ba^2+ retained in the liquid phase (intact complex) [12]: 82%
O=C(O)c1cccc(CN2CCOCCOCCN(Cc3cccc(C(=O)O)n3)CCOCCOCC2)n1 [macropa],19.99,7.41,6.899,3.23(1),2.45(5),5.79(1),5.42,6.54,9.442(4),9.07,3.35(8),10.02,11.11(4),10.74,ML species,2.49(7),3.76(2),11.69,complete dissolution,1.79,"log Ka1 ([1]; listed as macropa^2−): 7.41(1); log Ka2 ([1]; listed as macropa^2−): 6.899(3); fraction of ligand fully deprotonated (L^2–) ([1]; pH 7.4): 43%; Ba^2+ bound by ligand ([4]; pH 4.0): 90%; Ba^2+ complexed by ligand ([4]; pH 5.1): 99%; selectivity for Ba^2+ over Sr^2+ (ratio of pM values) [4]: 1.17 fold; BaSO4 dissolved ([5]; pH 8 NaHCO3, RT, ligand 5 mM, 10 min): 78%; BaSO4 dissolved ([5]; pH 11 NaCO3 buffer, 5 min): > 95%; ligand efficiency (percent of ligand saturated with Ba^2+) ([6]; pH 8, ~48 mM ligand): 40%; ligand efficiency (percent of ligand saturated with Ba^2+) ([6]; pH 11, ~48 mM ligand): 40%; log Ka1 ([7]; parenthetic value): 7.41; log Ka2 ([7]; parenthetic value): 6.85; log Ka3 ([7]; parenthetic value): 3.32; log Ka4 ([7]; parenthetic value): 2.36; log Ka5 ([7]; parenthetic value): (1.69); log KCaL [8, 15]: 5.25; log KSrL [9, 15]: 9.57"
"O=C(O)CN1CCN(CC(=O)O)CCN(CC(=O)O)CCN(CC(=O)O)CC1 [DOTA, reference compound]",–,–,–,–,–,–,10.34,11.29,–,8.35,–,9.30,–,5.72,–,–,–,6.76,40%,< 1,"selectivity for Ba^2+ over Sr^2+ (ratio of pM values) [4]: < 1 fold; BaSO4 dissolved ([5]; pH 11 NaCO3 buffer, 30 min): 75%; log Ka1 [7]: 11.14; log Ka2 [7]: 9.69; log Ka3 [7]: 4.85; log Ka4 [7]: 3.95; log KCaHL ([8]; I = 0.1 M KCl): 3.60; log KSrHL ([9]; I = 0.1 M KCl): 4.52; log KBaL ([10]; I = 0.1 M KCl): 11.75"
